Experimental data reported in ChEMBL document CHEMBL1275589, “Molecular epidemiology, sequence types, and plasmid analyses of KPC-producing Klebsiella pneumoniae strains in Israel” (2010).

Columns and labels:
[1] = system: Klebsiella pneumoniae; assay: Antimicrobial activity against carbapenem-resistant KPC-2 producing Klebsiella pneumoniae 469 ST 277 expressing beta-lactamase SHV-27, CTX-M-15 and OXA-4 by agar dilution method; assay type: functional
[2] = system: Klebsiella pneumoniae; assay: Antimicrobial activity against KPC-3 producing Klebsiella pneumoniae 549 ST 327 expressing beta-lactamase TEM-1 and CTX-M-2 by agar dilution method; assay type: functional
[3] = system: Klebsiella pneumoniae; assay: Antimicrobial activity against KPC-3 producing Klebsiella pneumoniae 549 transformant by agar dilution method; assay type: functional
[4] = system: Klebsiella pneumoniae; assay: Antimicrobial activity against carbapenem-resistant KPC-2 producing Klebsiella pneumoniae 525 transformant by agar dilution method; assay type: functional
[5] = system: Klebsiella pneumoniae; assay: Antimicrobial activity against carbapenem-resistant KPC-2 producing Klebsiella pneumoniae 531 transformant by agar dilution method; assay type: functional
[6] = system: Klebsiella pneumoniae; assay: Antimicrobial activity against KPC-3 producing Klebsiella pneumoniae 557 ST 258 expressing beta-lactamase TEM-1 by agar dilution method
[7] = system: Klebsiella pneumoniae; assay: Antimicrobial activity against carbapenem-resistant KPC-2 producing Klebsiella pneumoniae 526 ST 376 expressing beta-lactamase SHV-1 by agar dilution method; assay type: functional
[8] = system: Klebsiella pneumoniae; assay: Antimicrobial activity against carbapenem-resistant KPC-2 producing Klebsiella pneumoniae 588 transformant by agar dilution method; assay type: functional
[9] = system: Klebsiella pneumoniae; assay: Antimicrobial activity against carbapenem-resistant KPC-2 producing Klebsiella pneumoniae 525 ST 376 expressing beta-lactamase SHV-1 by agar dilution method; assay type: functional
[10] = system: Klebsiella pneumoniae; assay: Antimicrobial activity against carbapenem-resistant KPC-2 producing Klebsiella pneumoniae 588 ST 340 expressing beta-lactamase TEM-1 and SHV-11 by agar dilution method; assay type: functional
[11] = system: Klebsiella pneumoniae; assay: Antimicrobial activity against carbapenem-resistant KPC-2 producing Klebsiella pneumoniae 523 ST 340 expressing beta-lactamase TEM-1, SHV-11 and OXA-2 by agar dilution method; assay type: functional
[12] = system: Klebsiella pneumoniae; assay: Antimicrobial activity against carbapenem-resistant KPC-2 producing Klebsiella pneumoniae 523 transformant by agar dilution method; assay type: functional
[13] = system: Klebsiella pneumoniae; assay: Antimicrobial activity against KPC-3 producing Klebsiella pneumoniae 557 transformant by agar dilution method; assay type: functional
[14] = system: Klebsiella pneumoniae; assay: Antimicrobial activity against carbapenem-resistant KPC-2 producing Klebsiella pneumoniae 365 transformant by agar dilution method; assay type: functional
[15] = system: Klebsiella pneumoniae; assay: Antimicrobial activity against carbapenem-resistant KPC-2 producing Klebsiella pneumoniae 475 transformant by agar dilution method; assay type: functional
[16] = system: Klebsiella pneumoniae; assay: Antimicrobial activity against carbapenem-resistant KPC-2 producing Klebsiella pneumoniae 469 transformant by agar dilution method; assay type: functional
[17] = system: Escherichia coli; assay: Antimicrobial activity against Escherichia coli Genehogs by agar dilution method; assay type: functional
Method in brief: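 Carbapenem MICs by agar dilution, interpreted per CLSI. FDA Enterobacteriaceae breakpoints applied: susceptible ≤2 μg/ml, intermediate 4 μg/ml, resistant ≥8 μg/ml. Transformants were made in recipient E. coli GeneHogs with purified plasmid DNA.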

[18] = system: Klebsiella pneumoniae; assay: Antimicrobial activity against carbapenem-resistant KPC-2 producing Klebsiella pneumoniae 531 ST 376 expressing beta-lactamase SHV-1 by agar dilution method; assay type: functional
[19] = system: Klebsiella pneumoniae; assay: Antimicrobial activity against carbapenem-resistant KPC-2 producing Klebsiella pneumoniae 365 ST 376 expressing beta-lactamase SHV-1, CTX-M-15 and OXA-4 by agar dilution method
[20] = system: Klebsiella pneumoniae; assay: Antimicrobial activity against carbapenem-resistant KPC-2 producing Klebsiella pneumoniae 475 ST 277 expressing beta-lactamase SHV-27, CTX-M-15 and OXA-4 by agar dilution method; assay type: functional
[21] = system: Klebsiella pneumoniae; assay: Antimicrobial activity against carbapenem-resistant KPC-2 producing Klebsiella pneumoniae 526 transformant by agar dilution method; assay type: functional
[22] = system: Klebsiella pneumoniae; assay: Antimicrobial activity against carbapenem-resistant KPC-2 producing Klebsiella pneumoniae 588 ST 340 expressing beta-lactamase TEM-1 and SHV-11 by Etest; assay type: functional
[23] = system: Klebsiella pneumoniae; assay: Antimicrobial activity against carbapenem-resistant KPC-2 producing Klebsiella pneumoniae 526 ST 376 expressing beta-lactamase SHV-1 by Etest; assay type: functional
[24] = system: Klebsiella pneumoniae; assay: Antimicrobial activity against carbapenem-resistant KPC-2 producing Klebsiella pneumoniae 525 transformant by Etest; assay type: functional
[25] = system: Klebsiella pneumoniae; assay: Antimicrobial activity against KPC-3 producing Klebsiella pneumoniae 549 ST 327 expressing beta-lactamase TEM-1 and CTX-M-2 by Etest; assay type: functional
[26] = system: Klebsiella pneumoniae; assay: Antimicrobial activity against carbapenem-resistant KPC-2 producing Klebsiella pneumoniae 365 transformant by Etest; assay type: functional
[27] = system: Klebsiella pneumoniae; assay: Antimicrobial activity against carbapenem-resistant KPC-2 producing Klebsiella pneumoniae 475 transformant by Etest; assay type: functional
[28] = system: Klebsiella pneumoniae; assay: Antimicrobial activity against carbapenem-resistant KPC-2 producing Klebsiella pneumoniae 531 ST 376 expressing beta-lactamase SHV-1 by Etest; assay type: functional
[29] = system: Escherichia coli; assay: Antimicrobial activity against Escherichia coli Genehogs by Etest; assay type: functional
[30] = system: Klebsiella pneumoniae; assay: Antimicrobial activity against carbapenem-resistant KPC-2 producing Klebsiella pneumoniae 588 transformant by Etest; assay type: functional
[31] = system: Klebsiella pneumoniae; assay: Antimicrobial activity against KPC-3 producing Klebsiella pneumoniae 557 transformant by Etest; assay type: functional
[32] = system: Klebsiella pneumoniae; assay: Antimicrobial activity against carbapenem-resistant KPC-2 producing Klebsiella pneumoniae 531 transformant by Etest; assay type: functional
[33] = system: Klebsiella pneumoniae; assay: Antimicrobial activity against carbapenem-resistant KPC-2 producing Klebsiella pneumoniae 475 ST 277 expressing beta-lactamase SHV-27, CTX-M-15 and OXA-4 by Etest; assay type: functional
[34] = system: Klebsiella pneumoniae; assay: Antimicrobial activity against carbapenem-resistant KPC-2 producing Klebsiella pneumoniae 523 ST 340 expressing beta-lactamase TEM-1, SHV-11 and OXA-2 by Etest; assay type: functional
[35] = system: Klebsiella pneumoniae; assay: Antimicrobial activity against carbapenem-resistant KPC-2 producing Klebsiella pneumoniae 469 ST 277 expressing beta-lactamase SHV-27, CTX-M-15 and OXA-4 by Etest; assay type: functional
[36] = system: Klebsiella pneumoniae; assay: Antimicrobial activity against carbapenem-resistant KPC-2 producing Klebsiella pneumoniae 523 transformant by Etest; assay type: functional
[37] = system: Klebsiella pneumoniae; assay: Antimicrobial activity against KPC-3 producing Klebsiella pneumoniae 549 transformant by Etest; assay type: functional
[38] = system: Klebsiella pneumoniae; assay: Antimicrobial activity against carbapenem-resistant KPC-2 producing Klebsiella pneumoniae 526 transformant by Etest; assay type: functional
[39] = system: Klebsiella pneumoniae; assay: Antimicrobial activity against carbapenem-resistant KPC-2 producing Klebsiella pneumoniae 525 ST 376 expressing beta-lactamase SHV-1 by Etest; assay type: functional
[40] = system: Klebsiella pneumoniae; assay: Antimicrobial activity against carbapenem-resistant KPC-2 producing Klebsiella pneumoniae 469 transformant by Etest; assay type: functional

Measured: MIC

C[C@@H](O)[C@H]1C(=O)N2C(C(=O)O)=C(SCCNC=N)C[C@H]12 [IMIPENEM ANHYDROUS]
32 µg/mL: [1] | [7] | [9] | [10] | [11] | [18] | [19] | [20]
8 µg/mL: [8] | [12] | [14] | [15] | [16] | [21]
0.094 µg/mL: [17]
128 µg/mL: [6]
4 µg/mL: [3] | [4] | [5] | [13]
0.75 µg/mL: [2]

C[C@H]1COc2c(N3CCN(C)CC3)c(F)cc3c(=O)c(C(=O)O)cn1c23.C[C@H]1COc2c(N3CCN(C)CC3)c(F)cc3c(=O)c(C(=O)O)cn1c23.O [LEVOFLOXACIN]
< 0.25 µg/mL: [1] | [3] | [4] | [5] | [13] | [16]
0.25 µg/mL: [12]
> 8 µg/mL: [2] | [6] | [7] | [9] | [10] | [11] | [18] | [19]
< 0.12 µg/mL: [8] | [14] | [15] | [21]
0.006 µg/mL: [17]

C[C@@H](O)[C@H]1C(=O)N2C(C(=O)O)=C(S[C@@H]3CN[C@H](C(=O)N(C)C)C3)[C@H](C)[C@H]12 [MEROPENEM]
0.012 µg/mL: [17]
2 µg/mL: [3]
8 µg/mL: [2]
64 µg/mL: [7] | [9] | [10] | [18] | [19] | [20]
128 µg/mL: [6]
4 µg/mL: [4] | [5] | [8] | [12] | [13] | [14] | [15] | [16] | [21]
32 µg/mL: [1] | [11]

COLISTIN
0.032 µg/mL: [24] | [26] | [27] | [31] | [32] | [37] | [38] | [40]
0.125 µg/mL: [23] | [25] | [28] | [29] | [34] | [35] | [39]
0.047 µg/mL: [30] | [36]
0.19 µg/mL: [22] | [33]

GENTAMICIN
> 16 µg/mL: [1] | [2] | [11] | [15] | [16] | [20]
< 1 µg/mL: [3] | [4] | [5] | [7] | [9] | [10] | [13] | [14] | [17] | [18] | [21]
2 µg/mL: [8] | [12]
